The values below come from ChEMBL document CHEMBL1132613 (J Med Chem, 1999).

The subject of test [1] is Rattus norvegicus. Nature of the test: Percentage of animals emitting >80% of lever presses in rats at 8.0 mg/kg dose. It is filed as functional. The essentials: (§1)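 Male Sprague–Dawley rats (200–220 g) in a two-lever, FR50 food-reinforced task. Rats were trained to discriminate saline from LSD tartrate (0.08 mg/kg), DOI HCl (0.4 mg/kg) or LY293284 (0.025 mg/kg) in 15-min sessions. %SDL is the share of rats making over 80% of presses on the drug lever. %D is the share failing to make 50 presses within 15 min. ED50 by Litchfield–Wilcoxon log-probit.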

The subject of test [2] is Rattus norvegicus. The test is described as follows: Drug Discrimination in […] trained rats at 2.0 mg/kg dose. It is filed as functional. The procedure, abridged:
as §1

In test [3] the target is T1, 5-hydroxytryptamine receptor 1A (Rattus norvegicus, UniProt P19327).
T1 sequence (P19327 whole entry): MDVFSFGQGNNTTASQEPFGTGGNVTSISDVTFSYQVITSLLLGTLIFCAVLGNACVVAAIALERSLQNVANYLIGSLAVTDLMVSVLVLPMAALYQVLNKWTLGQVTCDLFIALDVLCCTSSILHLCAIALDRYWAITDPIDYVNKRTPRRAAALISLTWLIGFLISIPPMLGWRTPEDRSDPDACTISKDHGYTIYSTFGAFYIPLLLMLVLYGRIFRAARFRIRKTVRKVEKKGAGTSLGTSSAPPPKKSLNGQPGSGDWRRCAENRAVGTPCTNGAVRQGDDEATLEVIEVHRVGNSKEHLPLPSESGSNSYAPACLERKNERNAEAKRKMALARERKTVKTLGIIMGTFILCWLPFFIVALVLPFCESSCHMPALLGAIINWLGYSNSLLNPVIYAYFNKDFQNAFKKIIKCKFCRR
The test is described as follows: Compound was tested for the displacement of [3H]-8-OH- DPAT from rat brain 5-hydroxytryptamine 1A receptor. The procedure, abridged: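 Pooled rat hippocampal membranes were preincubated at 37 °C. Buffer was 50 mM Tris HCl pH 7.4 with 0.5 mM Na2EDTA, 10 mM MgCl2, 0.1% Na ascorbate and pargyline. 200–400 μg protein was incubated with [3H]-8-OH-DPAT for 15 min at 37 °C, then GF/C filtered and scintillation counted. Nonspecific binding was defined with 10 μM 5-HT. Triplicate tubes.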

The test system of test [4] is Rattus norvegicus. The test is described as follows: Percentage of animals failing to emit 50 lever presses within 15 min in rats at 8.0 mg/kg dose. It counts as functional. The essentials:
(§2)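 Two-lever drug discrimination in male Sprague–Dawley rats (200–220 g at start), trained against saline on LSD tartrate (0.08 mg/kg), DOI HCl (0.4 mg/kg) or LY293284 (0.025 mg/kg). FR50 food-pellet reinforcement, levers counterbalanced, 15-min sessions at 22–24 °C. %D is the share of tested rats not completing 50 lever presses within 15 min.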

Test [5] concerns Rattus norvegicus. Nature of the test: Drug Discrimination in […] trained rats at 4.0 mg/kg dose. It counts as functional. The essentials:
as §1

The test system of test [6] is Rattus norvegicus. Nature of the test: Percentage of animals emitting >80% of lever presses in rats at 1.0 mg/kg dose. It is filed as functional. The procedure, abridged: as §1
Test [7] relates to Rattus norvegicus. Nature of the test: Percentage of animals emitting >80% of lever presses in rats at 2.0 mg/kg dose. It counts as functional. The procedure, abridged: as §1
For test [8], the system named is Rattus norvegicus. Nature of the test: Drug Discrimination in […] trained rats at 0.5 mg/kg dose. It is filed as functional. The procedure, abridged:
as §1

Test [9] deals with Rattus norvegicus. The test is described as follows: Drug Discrimination in […] trained rats at 8.0 mg/kg dose. It counts as functional. The procedure, abridged: as §1
Test [10] concerns Rattus norvegicus. Nature of the test: Percentage of animals failing to emit 50 lever presses within 15 min in rats at 2.0 mg/kg dose. It is filed as functional. The procedure, abridged: as §2
The test system of test [11] is Rattus norvegicus. The test is described as follows: Percentage of animals emitting >80% of lever presses in rats at 4.0 mg/kg dose. It is filed as functional. The essentials: as §1
The target of test [12] is 5-hydroxytryptamine receptor 2A (Homo sapiens, UniProt P28223).
For test [13], the system named is Rattus norvegicus. Nature of the test: Drug Discrimination in […] trained rats at 1.0 mg/kg dose. It is filed as functional. The essentials:
as §1

The subject of test [14] is Rattus norvegicus. The test is described as follows: Percentage of animals failing to emit 50 lever presses within 15 min in rats at 1.0 mg/kg dose. It is filed as functional. The essentials: as §2
Test [15] has as its system Rattus norvegicus. Nature of the test: Percentage of animals failing to emit 50 lever presses within 15 min in rats at 4.0 mg/kg dose. It counts as functional. The essentials:
as §2

Chain of 5-hydroxytryptamine receptor 2A (P28223 whole entry): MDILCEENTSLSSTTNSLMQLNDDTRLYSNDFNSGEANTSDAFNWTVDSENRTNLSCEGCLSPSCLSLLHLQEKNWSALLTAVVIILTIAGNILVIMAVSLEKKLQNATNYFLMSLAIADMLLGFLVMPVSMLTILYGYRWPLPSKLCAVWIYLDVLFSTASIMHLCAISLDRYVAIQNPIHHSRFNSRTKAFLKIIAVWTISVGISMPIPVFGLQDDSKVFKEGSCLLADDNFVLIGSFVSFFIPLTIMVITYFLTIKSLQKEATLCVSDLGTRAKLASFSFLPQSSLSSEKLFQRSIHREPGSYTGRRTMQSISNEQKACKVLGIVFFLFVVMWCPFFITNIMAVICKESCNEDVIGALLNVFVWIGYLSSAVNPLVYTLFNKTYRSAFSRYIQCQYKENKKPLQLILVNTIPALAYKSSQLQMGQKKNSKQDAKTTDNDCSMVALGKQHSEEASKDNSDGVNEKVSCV

Broadly, the Ki is the equilibrium dissociation constant of an inhibitor or competing ligand from its target. A higher Ki goes with weaker binding. On to `CN(C)CCc1c[nH]c2ccccc12`, for which the SDL in [1] was 83%; in test [2], 37.5%; in test [5], 62.5%; in test [6], 37%; in [7], 22%; in test [8], 0%. For the same compound, the SDL in test [9] came out at 100%; in test [11], 40%; in [13] it was 20%. Further, the D in [2] was determined as 20%; in [4], 37%; in test [5], 20%; in [8], 0%; in test [9] it was 80%; in [10], 18%. Further, the D turned out to be 11% in [13], 0% in test [14] and 23% in test [15]. Also, the values for the inhibition constant Ki in [3] and in test [12] were 0.259 µM and 0.065 µM, respectively.
